Test results: ChEMBL document CHEMBL3098124, “Design, synthesis and anti-Alzheimer properties of dimethylaminomethyl-substituted curcumin derivatives” (Bioorg Med Chem Lett, 2014)

How the values were obtained:
[1] = Aqueous solubility of the compound; format: physicochemical
[2] = n-octanol-water partition coefficient, log P of the compound by HPLC analysis; format: physicochemical
Outline: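 Experimental logP determined in an octanol–water system for two representative compounds. All other values were calculated in silico.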

[3] = Antioxidant activity assessed as galvinoxyl free radical scavenging activity after 19 hrs; format: functional
Outline: (§1)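 In vitro scavenging of DPPH or galvinoxyl radicals by a literature method. IC50 reported in µM as mean ± S.E.M.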

[4] = Chemical stability of the compound in PBS at pH 7.4 at […] measured up to 120 mins by absorption spectroscopic analysis in presence of 0.1% FBS; format: physicochemical; conditions: buffer, pH 7.4, 2 h
Outline: (§2)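 Visible absorption at 410 nm tracked over time in phosphate-buffered solution, pH 7.4, under daylight. FBS was 0.1% for line 5 and absent for line 4. Stability expressed as A/A0, with A0 the absorbance at 0 min.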

[5] = Chemical stability of the compound in PBS at pH 7.4 at […] measured up to 120 mins by absorption spectroscopic analysis in absence of 0.1% FBS; format: physicochemical; conditions: buffer, pH 7.4, 2 h; outline: as §2
[6] = tested on: Radical scavenging activity; test: Antioxidant activity assessed as DPPH free radical scavenging activity after 4 hrs; format: functional; outline: as §1
[7] = molecular target: Amyloid-beta precursor protein (Homo sapiens) (UniProt P05067); test: Inhibition of amyloid beta-42 self-aggregation (unknown origin) after 1 hr by ThT fluorescence assay
Outline: (§3)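 Aβ42 self-aggregation read by Thioflavin T fluorescence. Test concentrations were 5, 50 and 100 µM. Each result is the mean of 3 measurements ± SEM. Statistics by one-way ANOVA with Tukey's multiple comparison test against Aβ alone.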

[8] = molecular target: Amyloid-beta precursor protein (Homo sapiens) (UniProt P05067); test: Inhibition of amyloid beta-42 self-aggregation (unknown origin) at 50 uM after 1 hr by ThT fluorescence assay relative to control; outline: as §3
[9] = molecular target: Amyloid-beta precursor protein (Homo sapiens) (UniProt P05067); test: Inhibition of amyloid beta-42 self-aggregation (unknown origin) at 100 uM after 1 hr by ThT fluorescence assay relative to control; outline: as §3

Amyloid-beta precursor protein (Homo sapiens), sequence (P05067 whole entry): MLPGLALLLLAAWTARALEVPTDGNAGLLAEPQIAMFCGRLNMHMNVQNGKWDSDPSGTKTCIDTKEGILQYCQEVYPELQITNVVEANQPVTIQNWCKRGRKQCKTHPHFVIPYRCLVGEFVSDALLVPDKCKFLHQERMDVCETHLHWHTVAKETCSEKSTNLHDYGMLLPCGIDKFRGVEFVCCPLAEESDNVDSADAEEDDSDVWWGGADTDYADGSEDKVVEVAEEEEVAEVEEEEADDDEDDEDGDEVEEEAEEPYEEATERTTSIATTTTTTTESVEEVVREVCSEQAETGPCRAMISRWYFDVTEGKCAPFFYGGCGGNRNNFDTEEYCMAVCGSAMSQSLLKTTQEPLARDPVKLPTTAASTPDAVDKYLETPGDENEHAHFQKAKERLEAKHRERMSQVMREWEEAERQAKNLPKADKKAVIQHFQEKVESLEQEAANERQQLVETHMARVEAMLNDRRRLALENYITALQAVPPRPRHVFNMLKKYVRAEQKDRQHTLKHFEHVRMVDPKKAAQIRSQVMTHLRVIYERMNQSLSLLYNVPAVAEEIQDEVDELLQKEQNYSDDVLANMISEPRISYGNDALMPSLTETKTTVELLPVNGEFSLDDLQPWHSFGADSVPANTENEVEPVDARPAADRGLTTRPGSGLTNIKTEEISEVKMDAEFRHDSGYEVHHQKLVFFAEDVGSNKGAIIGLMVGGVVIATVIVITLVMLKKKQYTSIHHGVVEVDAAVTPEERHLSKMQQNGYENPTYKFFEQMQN

| SMILES | IC50 [3] [µM] | IC50 [6] [µM] | further results |
| --- | --- | --- | --- |
| COc1cc(/C=C/C(O)=C/C(=O)/C=C/c2ccc(O)c(CN(C)C)c2)ccc1O.Cl |  |  | solubility [1]: 1200 µg/mL |
| COc1cc(/C=C/C(O)=C/C(=O)/C=C/c2ccc(O)c(CN(C)C)c2)ccc1O |  |  | logP [2]: 3.65 |
| CN(C)Cc1cc(/C=C/C(=O)/C=C(O)/C=C/c2ccc(O)c(CN(C)C)c2)ccc1O [listing 1 of 2 here] | 4.9 | 1.6 | logP [2]: 3.48; Stability [4]: Stable; Stability [5]: Stable |
| COc1ccc(/C=C/C(O)=C/C(=O)/C=C/c2ccc(O)c(CN(C)C)c2)cc1 | 11.9 | 15.1 |  |
| CN(C)Cc1cc(/C=C/C(=O)/C=C(O)/C=C/c2ccc(O)c(CN(C)C)c2)ccc1O [listing 2 of 2 here] |  |  | inhibition [7]: Dose-dependent effect; inhibition [8]: 28%; inhibition [9]: 32% |
| CN(C)Cc1cc(/C=C/C(=O)/C=C(O)/C=C/c2cccc(O)c2)ccc1O | 6.9 | 4 |  |
| Cc1ccc(/C=C/C(O)=C/C(=O)/C=C/c2ccc(O)c(CN(C)C)c2)cc1 | 22 | 18.7 |  |
| CN(C)Cc1cc(/C=C/C(=O)/C=C(O)/C=C/c2ccc(O)cc2)ccc1O | 7.6 | 1.5 |  |
| COc1cc(/C=C/C(=O)CC(=O)/C=C/c2ccc(O)c(OC)c2)ccc1O |  |  | inhibition [7]: Dose-dependent effect; inhibition [8]: 24%; inhibition [9]: 29% |
| CN(C)Cc1cc(/C=C/C(=O)/C=C(O)/C=C/c2ccc(F)cc2)ccc1O | 22.3 | 24.1 |  |
| COc1ccc(/C=C/C(O)=C/C(=O)/C=C/c2ccc(O)c(CN(C)C)c2)cc1OC | 27.4 | 29.9 |  |
| CN(C)Cc1cc(/C=C/C(=O)/C=C(O)/C=C/c2ccc(Cl)cc2)ccc1O | 41.1 | 11.1 |  |
| CN(C)Cc1cc(/C=C/C(=O)/C=C(O)/C=C/c2ccc(O)c(CN(C)C)c2)ccc1O.Cl.Cl |  |  | solubility [1]: 16700 µg/mL |
